Data set [1] concerns Mus musculus. Put plainly: Anticonvulsant activity in ip dosed CF-1 albino mouse assessed as protection from maximal electric shock-induced seizures measured after 0.5 hrs. It is filed as functional. The conditions noted are these: read-out: MED. An outline of the steps:
(§1)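 Male CF-1 mice dosed ip at 30, 100 or 300 mg/kg, suspension in 0.5% methylcellulose/water. MES: corneal electrodes primed with electrolyte containing anaesthetic, 50 mA, 60 Hz, 0.2 s. Examined 0.5 and 4 h after dosing. Value is the minimum dose protecting half or more of the animals.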

Data set [2] concerns Mus musculus. As to the kind of experiment: Anticonvulsant activity in ip dosed CF-1 albino mouse assessed as protection from maximal electric shock-induced seizures measured after 4 hrs. It is filed as functional. Conditions: read-out: MED. An outline of the steps:
as §1

Data set [3] has as its system Mus musculus. Put plainly: Neurotoxicity in CF-1 albino mouse assessed as motor impairment at 300 mg/kg, ip measured after 0.5 hrs by rotarod test. It is filed as toxicity, organism-based. The arrangement: dose 300 mg/kg, route intraperitoneal. The conditions noted are these: in vivo. An outline of the steps:
(§2)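 Rotarod neurotoxicity in male CF-1 mice given ip doses of 30, 100 or 300 mg/kg (0.5% methylcellulose suspension), examined 0.5 and 4 h after dosing. Impairment means failing to hold balance on the rod for 1 min. Value is the minimum dose causing toxicity in half or more of the animals; response comments are recorded.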
A general note: The rotarod test checks motor coordination on a turning rod.

The test system of data set [4] is Mus musculus. Put plainly: Neurotoxicity in CF-1 albino mouse assessed as motor impairment at 300 mg/kg, ip measured after 4 hrs by rotarod test. It is filed as toxicity, organism-based. Conditions: in vivo. The arrangement: dose 300 mg/kg, route intraperitoneal. An outline of the steps:
as §2

Data set [5] concerns Rattus norvegicus. Put plainly: Anticonvulsant activity in Sprague-Dawley rat assessed as protection from maximum electric shock-induced seizures at 30 mg/kg, po measured after 0.25 hrs. It is filed as functional. An outline of the steps:
(§3)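 Male Sprague–Dawley rats, four per group, given 30 mg/kg orally as a suspension in 0.5% methylcellulose/water. MES stimulus 150 mA, 60 Hz, 0.2 s via corneal electrodes. Tested at 0.25, 0.5, 1, 2 and 4 h; value is rats protected out of four.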

Data set [6] relates to Rattus norvegicus. As to the kind of experiment: Anticonvulsant activity in Sprague-Dawley rat assessed as protection from maximum electric shock-induced seizures at 30 mg/kg, po measured after 0.5 hrs. It is filed as functional. An outline of the steps:
as §3

Data set [7] has as its system Rattus norvegicus. Put plainly: Anticonvulsant activity in Sprague-Dawley rat assessed as protection from maximum electric shock-induced seizures at 30 mg/kg, po measured after 1 hr. It is filed as functional. An outline of the steps:
as §3

Data set [8] concerns Rattus norvegicus. As to the kind of experiment: Anticonvulsant activity in Sprague-Dawley rat assessed as protection from maximum electric shock-induced seizures at 30 mg/kg, po measured after 2 hrs. It is filed as functional. An outline of the steps:
as §3

The test system of data set [9] is Rattus norvegicus. Put plainly: Anticonvulsant activity in Sprague-Dawley rat assessed as protection from maximum electric shock-induced seizures at 30 mg/kg, po measured after 4 hrs. It is filed as functional. An outline of the steps:
as §3

In data set [10] the test system is Rattus norvegicus. As to the kind of experiment: Neurotoxicity in Sprague-Dawley rat assessed as motor impairment at 30 mg/kg, po by rotarod test. It is filed as toxicity, organism-based. Also on record: dose 30 mg/kg, route oral. Conditions: in vivo. An outline of the steps: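 Male Sprague–Dawley rats, four animals, oral 30 mg/kg in 0.5% methylcellulose/water. Motor impairment on the rotarod (failure to keep balance for 1 min) assessed alongside MES at five times from 0.25 to 4 h.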

For data set [11], the system named is Mus musculus. Put plainly: Anticonvulsant activity in ip dosed CF-1 albino mouse assessed as protection from maximal electric shock-induced seizures. It is filed as functional. An outline of the steps: (§4)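 ED50 and TD50 determined in male CF-1 mice after ip dosing (0.5% methylcellulose suspension) at the previously estimated time of peak effect. MES 50 mA, 60 Hz, 0.2 s. Groups of eight, with doses varied until at least three points fell between 10–90% protection or motor impairment. Regression gives ED50/TD50 with 95% confidence intervals; PI = TD50/ED50.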

Data set [12] can be described thus: Neurotoxicity in ip dosed CF-1 albino mouse assessed as motor impairment by rotarod test. It is filed as toxicity, organism-based. The conditions noted are these: in vivo.
The species entered for data set [13] is Mus musculus. Put plainly: Protective index, ratio of TD50 for CF-1 albino mouse to ED50 for CF-1 albino mouse assessed as protection from maximum electric shock-induced seizures. It is filed as functional. An outline of the steps:
as §4

Data set [14] has as its system Mus musculus. Put plainly: Anticonvulsant activity in ip dosed maximal electric shock-induced CF-1 albino mouse assessed as time of peak effect. It is filed as functional. An outline of the steps:
as §4

Data set [15] concerns Mus musculus. Put plainly: Anticonvulsant activity in CF-1 albino mouse assessed as protection against 6 Hz psychomotor seizure at 100 mg/kg, ip measured after 0.25 hrs. It is filed as functional. The conditions noted are these: route intraperitoneal. An outline of the steps:
(§5)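 6-Hz psychomotor seizure in male CF-1 mice, compound suspended in 0.5% methylcellulose/water, given ip (100 or 75 mg/kg). Corneal stimulation with 0.2 ms monopolar rectangular pulses at 6 Hz for 3 s, 32 mA, constant-current device. Protected if normal exploratory behaviour resumes within 10 s. Tested 0.25–4 h after dosing; value is mice protected out of four.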

Data set [16] deals with Mus musculus. Put plainly: Anticonvulsant activity in CF-1 albino mouse assessed as protection against 6 Hz psychomotor seizure at 100 mg/kg, ip measured after 0.5 hrs. Conditions: route intraperitoneal. It is filed as functional. An outline of the steps: as §5
In data set [17] the test system is Mus musculus. Put plainly: Anticonvulsant activity in CF-1 albino mouse assessed as protection against 6 Hz psychomotor seizure at 100 mg/kg, ip measured after 1 hr. It is filed as functional. The conditions noted are these: route intraperitoneal. An outline of the steps: as §5
Data set [18] concerns Mus musculus. As to the kind of experiment: Anticonvulsant activity in CF-1 albino mouse assessed as protection against 6 Hz psychomotor seizure at 100 mg/kg, ip measured after 2 hrs. It is filed as functional. Conditions: route intraperitoneal. An outline of the steps: as §5
In data set [19] the test system is Mus musculus. Put plainly: Anticonvulsant activity in CF-1 albino mouse assessed as protection against 6 Hz psychomotor seizure at 100 mg/kg, ip measured after 4 hrs. It is filed as functional. The conditions noted are these: route intraperitoneal. An outline of the steps:
as §5

Data set [20] relates to Mus musculus. As to the kind of experiment: Anticonvulsant activity in CF-1 albino mouse assessed as protection from maximal electric shock-induced seizures at 100 mg/kg, ip measured after 0.25 hrs. Also on record: dose 100 mg/kg. It is filed as functional, organism-based.
Data set [21] concerns Mus musculus. Put plainly: Anticonvulsant activity in CF-1 albino mouse assessed as protection from maximal electric shock-induced seizures at 100 mg/kg, ip measured after 1 hr. It is filed as functional, organism-based. The arrangement: dose 100 mg/kg.
Data set [22] concerns Mus musculus. Put plainly: Anticonvulsant activity in CF-1 albino mouse assessed as protection from maximal electric shock-induced seizures at 300 mg/kg, ip measured after 0.5 hrs. Also on record: dose 300 mg/kg. It is filed as functional, organism-based. An outline of the steps:
as §1

The subject of data set [23] is Mus musculus. As to the kind of experiment: Anticonvulsant activity in CF-1 albino mouse assessed as protection from maximal electric shock-induced seizures at 300 mg/kg, ip measured after 4 hrs. It is filed as functional, organism-based. Also on record: dose 300 mg/kg. An outline of the steps:
as §1

The subject of data set [24] is Mus musculus. Put plainly: Neurotoxicity in ip dosed CF-1 albino mouse assessed as motor impairment measured after 0.5 hrs by rotarod test. It is filed as toxicity, organism-based. The conditions noted are these: in vivo. An outline of the steps:
as §2

Data set [25] deals with Mus musculus. As to the kind of experiment: Neurotoxicity in CF-1 albino mouse assessed as tonic extension at 300 mg/kg, ip measured after 0.5 hrs by rotarod test. The conditions noted are these: in vivo. It is filed as toxicity, organism-based. Also on record: dose 300 mg/kg, route intraperitoneal. An outline of the steps: as §2
Data set [26] relates to Mus musculus. As to the kind of experiment: Anticonvulsant activity in CF-1 albino mouse assessed as protection against subcutaneous pentylenetetrazol-induced seizures at 300 mg/kg, ip measured after 0.5 hrs. It is filed as functional, organism-based. Also on record: dose 300 mg/kg. An outline of the steps: (§6)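 scPTZ test in male CF-1 mice. Compound suspended in 0.5% methylcellulose/water, ip at 30, 100 or 300 mg/kg. Pentylenetetrazole 85 mg/kg (CD97, clonic seizures lasting at least 5 s) given subcutaneously at the test time, read at 0.5 and 4 h. Value is the minimum dose protecting half or more of the animals.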

Data set [27] deals with Mus musculus. As to the kind of experiment: Anticonvulsant activity in CF-1 albino mouse assessed as protection against subcutaneous pentylenetetrazol-induced seizures at 300 mg/kg, ip measured after 4 hrs. It is filed as functional, organism-based. The arrangement: dose 300 mg/kg. An outline of the steps: as §6

The source made the active and inactive calls. No cut-off for these calls is given here.

As a reminder, the ED50 is the dose that gives a 50% effect, or the effect in half of the subjects. What is called TD50 is the 50% point of the dose-response relation for the toxic effect studied.

Turning to `O=C1CC(c2ccccc2F)C(=O)N1CN1CCN(c2cccc(C(F)(F)F)c2)CC1` (racemic), the minimal effective dose in [1] amounted to 300 mg/kg; in data set [2], 100 mg/kg. The Activity result in [3] is on record as “Non-toxic”; in data set [4], “Non-toxic”; in [5], 25%; in data set [6] it was 100%; in [7], 100%; in data set [8], 100%. Moreover, the Activity in [9] was 50%; in data set [10] it was “Non-toxic”; in [15], 25%; in data set [16] it was 75%; in data set [17] it was 0%; in [18], 25%. Besides, the Activity in data set [19] was 25%. For the same compound, the ED50 in [11] is 41.4 mg/kg. The TD50 in data set [12] is greater than 500 mg/kg. Besides, the “Ratio TD50/ED50” value in [13] is on record as greater than 12.09. Further, the Time in [14] was 4 h. Moreover, the result in [20] and in data set [21] was Active.

Take `Cl.O=C1CC(c2ccccc2Br)C(=O)N1CN1CCN(Cc2ccccc2)CC1` (racemic): the result in data set [22], in [23], in data set [26] and in data set [27] was inactive. For the same compound, the MTC in [24] stood at 300 mg/kg. The figures for the Activity result in data set [4] and in [25] were “Non-toxic” and “Toxic”, respectively.

(Values after ChEMBL document CHEMBL2086314, “Synthesis and anticonvulsant activity of new N-Mannich bases derived from 3-(2-fluorophenyl)- and 3-(2-bromophenyl)-pyrrolidine-2,5-diones. Part II” (Bioorg Med Chem, 2012).)
